In paper PMC2680181 (Journal of medicinal chemistry, 2009):

Tests used:
[1] = biological target: T1, MIF tautomerase activity (rhMIF) (Homo sapiens, UniProt P14174); assay: 4-HPP tautomerase assay; type: biochemical; details: for IC50 (µM) 4-HPP tautomerase assay: substrate 4-HPP, NA = measured, but not active; for maximal inhibition in 4-HPP tautomerase assay: max inhibition printed in place of IC50
T1 sequence (P14174 2-115 limits assumed): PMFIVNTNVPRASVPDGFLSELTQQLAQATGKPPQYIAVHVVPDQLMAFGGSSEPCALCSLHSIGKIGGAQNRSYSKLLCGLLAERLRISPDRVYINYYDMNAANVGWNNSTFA
Outline: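 Recombinant human MIF (purified) was pre-incubated with test compound. 4-HPP was dissolved in 50 mM ammonium acetate, pH 6.0, equilibrated to room temperature and stored at 4 °C. At 25 °C, 4-HPP was added to a cuvette of 0.435 M boric acid, pH 6.2, plus the enzyme–compound mix. A305 increase was read over 30–90 s, in triplicate. Compounds spanned a 5000-fold concentration range.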

[2] = biological target: T2, human MIF binding to its receptor, CD74 (Homo sapiens, UniProt P14174); assay: MIF-CD74 binding assay; details: NA = measured, but not active
T2 sequence (P14174 2-115 limits assumed): T1 sequence (P14174 2-115 limits assumed)

[3] = biological target: T1, MIF tautomerase activity (rhMIF); assay: Michaelis-Menten analysis of MIF tautomerase with 4-HPP as substrate; type: biochemical; details: Lineweaver-Burk plots, Vmax unchanged
[4] = tested on: MIF tautomerase; details: covalent inhibitor; cited from earlier work

In the case of `COC(=O)C[C@H]1CC(c2ccc(O)cc2)=NO1` (racemic) [Compound 9, (S,R)-3-(4-hydroxyphenyl)-4,5-dihydro-5-isoxazole acetic acid methyl ester, reference compound], the “IC50 (µM) 4-HPP tautomerase assay” value [1] is reported as “inactive”.

For `O=c1oc2c(O)c(O)ccc2cc1-c1nc2ccccc2s1` [Compound 11], the “IC50 (µM) MIF-CD74 binding assay” value [2] was “inactive”.

In the case of `O=C(O)c1cc(-n2cnnn2)ccc1O` [Compound 15], the “IC50 (µM) MIF-CD74 binding assay” value [2] is reported as “very weak MIF-CD74 antagonists”.

For `O=C(O)c1cc(-n2cnnc2)ccc1Cl` [Compound 16], the “IC50 (µM) MIF-CD74 binding assay” value [2] was “very weak MIF-CD74 antagonists”.

For `CC(=O)Oc1ccc2nc(-c3cc4ccccc4o3)oc(=O)c2c1` [Compound 17], the “IC50 (µM) 4-HPP tautomerase assay” value [1] was “weak tautomerase inhibitors”.

In the case of `Oc1c(C(Nc2cccc(F)c2)c2ccccn2)ccc2cccnc12` (stereo not drawn) [Compound 18], the “IC50 (µM) 4-HPP tautomerase assay” value [1] is reported as “weak tautomerase inhibitors”.

In the case of `O=C(c1cc2ccccc2o1)N1CCc2ccccc21` [Compound 23], the “mode of tautomerase inhibition” value [3] is reported as “competitive inhibition”.

In the case of `Cc1ccc2oc(=O)n(Cc3ccccc3)c2c1` [Compound 24], the “mode of tautomerase inhibition” value [3] is reported as “competitive inhibition”.

For `Oc1ccc(/C=C/c2ccc3cccc(O)c3n2)cc1` [Compound 26], the “maximal inhibition in 4-HPP tautomerase assay” value (shortened to “maximal inhibition”) [1] was “max 40%” and the “IC50 (µM) 4-HPP tautomerase assay” value [1] was “weak tautomerase inhibitors”.

In the case of `CC(=O)Nc1cccc2ccc(-c3cnc4ccccc4c3)nc12` [Compound 28], the “IC50 (µM) MIF-CD74 binding assay” value [2] is reported as “inactive”.

For `Oc1ccc2c(c1)oc1ccccc12` [Compound 29], the “maximal inhibition” value [1] was “max 38%”.

For `O=c1c2ccc(F)cc2sn1-c1ccc(Cl)cc1` [Compound 32], the “IC50 (µM) MIF-CD74 binding assay” value [2] was “inactive”.

In the case of `O=C(O)c1cccc(-c2cc[nH]n2)c1` [Compound 33], the “maximal inhibition” value [1] is reported as “max 30%”.

For `CC(=O)N=C1C=CC(=O)C=C1` [NAPQI, N-acetyl-p-benzoquinone], the tautomerase inhibitor potency [4] is given as 40 µM.
